{"source": "ChEMBL document CHEMBL4425140", "about": "“Discovery of a Potent and Selective Coactivator Associated Arginine Methyltransferase 1 (CARM1) Inhibitor by Virtual Screening” (J Med Chem, 2016)", "key": {"[1]": {"biological_target": "T1, Histone-arginine methyltransferase CARM1 (Homo sapiens, UniProt Q86X55)", "T1 sequence (Q86X55 whole entry)": "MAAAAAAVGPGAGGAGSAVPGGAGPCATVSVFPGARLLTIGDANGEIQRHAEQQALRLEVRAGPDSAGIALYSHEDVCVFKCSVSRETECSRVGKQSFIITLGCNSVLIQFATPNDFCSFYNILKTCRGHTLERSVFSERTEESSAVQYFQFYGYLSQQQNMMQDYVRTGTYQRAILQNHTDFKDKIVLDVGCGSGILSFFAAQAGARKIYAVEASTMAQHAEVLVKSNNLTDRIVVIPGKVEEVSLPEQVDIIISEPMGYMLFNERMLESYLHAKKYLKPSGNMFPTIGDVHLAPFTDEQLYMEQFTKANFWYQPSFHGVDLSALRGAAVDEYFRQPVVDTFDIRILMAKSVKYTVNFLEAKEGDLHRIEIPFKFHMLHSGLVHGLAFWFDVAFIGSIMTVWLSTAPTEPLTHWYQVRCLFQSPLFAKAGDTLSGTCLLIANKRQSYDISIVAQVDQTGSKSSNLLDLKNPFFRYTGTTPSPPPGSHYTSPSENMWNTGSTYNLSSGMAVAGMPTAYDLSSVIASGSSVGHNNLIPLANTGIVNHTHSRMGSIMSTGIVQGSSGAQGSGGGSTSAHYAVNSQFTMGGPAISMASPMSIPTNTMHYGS", "assay": "Inhibition of full-length Halo-tagged human CARM1 (1 to 608 residues) expressed in 293-F cells using [3H]-SAM and biotinylated histone peptides by scintillation proximity based radiometric assay", "type": "cell-based"}, "[2]": {"biological_target": "Protein arginine N-methyltransferase 6 (Homo sapiens, UniProt Q96LA8)", "sequence (Q96LA8 whole entry)": "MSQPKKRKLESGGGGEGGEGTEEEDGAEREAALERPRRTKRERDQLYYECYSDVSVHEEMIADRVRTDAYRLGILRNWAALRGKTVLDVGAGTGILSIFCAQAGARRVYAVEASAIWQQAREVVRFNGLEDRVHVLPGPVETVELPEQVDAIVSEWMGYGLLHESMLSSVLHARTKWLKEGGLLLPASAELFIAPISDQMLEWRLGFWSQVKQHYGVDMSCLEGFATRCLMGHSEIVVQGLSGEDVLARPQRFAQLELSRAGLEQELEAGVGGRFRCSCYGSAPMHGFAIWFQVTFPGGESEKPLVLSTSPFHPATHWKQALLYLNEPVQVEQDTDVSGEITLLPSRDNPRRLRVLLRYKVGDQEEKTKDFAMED", "assay": "Inhibition of PRMT6 (unknown origin)"}, "[3]": {"biological_target": "Protein arginine N-methyltransferase 8 (Homo sapiens, UniProt Q9NR22)", "sequence (Q9NR22 whole entry)": "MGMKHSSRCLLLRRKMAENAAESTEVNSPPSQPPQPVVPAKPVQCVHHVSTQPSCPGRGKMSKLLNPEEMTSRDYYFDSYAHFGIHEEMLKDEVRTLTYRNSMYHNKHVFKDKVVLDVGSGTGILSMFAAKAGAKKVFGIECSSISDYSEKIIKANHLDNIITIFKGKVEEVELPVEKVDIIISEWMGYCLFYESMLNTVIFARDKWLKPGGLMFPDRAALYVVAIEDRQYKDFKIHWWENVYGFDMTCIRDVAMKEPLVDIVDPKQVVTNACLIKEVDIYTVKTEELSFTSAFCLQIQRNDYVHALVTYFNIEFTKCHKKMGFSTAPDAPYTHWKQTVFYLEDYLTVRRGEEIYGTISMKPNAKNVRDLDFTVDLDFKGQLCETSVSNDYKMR", "assay": "Inhibition of PRMT8 (unknown origin)"}, "[4]": {"biological_target": "T1, Histone-arginine methyltransferase CARM1", "assay": "Binding affinity to full-length Halo-tagged human CARM1 (1 to 608 residues) expressed in 293-F cells by surface plasmon resonance assay", "in_short": "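About 4500 RU of CARM1 amine-coupled to a CM5 chip, blank cell used for reference subtraction. Compounds serially diluted in DMSO, then into HBS-EP buffer at 5% DMSO final. Contact time 30 s at 75 μL/min.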"}, "[5]": {"assay": "Selectivity index, ratio of IC50 for RMT6 (unknown origin) to IC50 for full-length Halo-tagged human CARM1 (1 to 608 residues) expressed in 293-F cells", "type": "cell-based"}, "[6]": {"biological_target": "T2, Histone-arginine methyltransferase CARM1 (Homo sapiens) (UniProt Q86X55)", "T2 sequence (whole entry)": "T1 sequence (Q86X55 whole entry)", "assay": "Non-competitive inhibition of full-length Halo-tagged human CARM1 (1 to 608 residues) expressed in 293-F cells using [3H]-SAM and increasing biotinylated histone peptides by scintillation proximity based radiometric assay", "type": "cell-based"}, "[7]": {"biological_target": "T3, Protein arginine N-methyltransferase 7 (Homo sapiens, UniProt Q9NVM4)", "T3 sequence (Q9NVM4 whole entry)": "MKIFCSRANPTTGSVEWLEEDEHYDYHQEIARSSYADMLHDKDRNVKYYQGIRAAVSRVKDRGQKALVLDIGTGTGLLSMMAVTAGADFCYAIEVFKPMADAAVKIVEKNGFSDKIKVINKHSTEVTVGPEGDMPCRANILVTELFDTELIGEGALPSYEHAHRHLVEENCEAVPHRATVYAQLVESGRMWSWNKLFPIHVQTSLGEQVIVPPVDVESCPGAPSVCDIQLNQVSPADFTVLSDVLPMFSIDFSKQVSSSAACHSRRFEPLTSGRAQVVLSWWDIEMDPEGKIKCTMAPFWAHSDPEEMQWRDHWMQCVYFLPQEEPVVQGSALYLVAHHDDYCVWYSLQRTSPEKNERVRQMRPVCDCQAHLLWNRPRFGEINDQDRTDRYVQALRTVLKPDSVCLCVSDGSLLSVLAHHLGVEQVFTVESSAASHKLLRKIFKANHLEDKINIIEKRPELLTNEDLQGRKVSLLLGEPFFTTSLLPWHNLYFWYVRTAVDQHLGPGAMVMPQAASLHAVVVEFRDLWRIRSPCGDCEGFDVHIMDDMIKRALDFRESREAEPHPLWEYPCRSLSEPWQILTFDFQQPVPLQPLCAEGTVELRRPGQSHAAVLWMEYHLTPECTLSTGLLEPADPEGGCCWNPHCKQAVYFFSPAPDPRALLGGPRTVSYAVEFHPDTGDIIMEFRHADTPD", "assay": "Inhibition of PRMT7 (unknown origin)"}, "[8]": {"biological_target": "Protein arginine N-methyltransferase 3 (Homo sapiens, UniProt O60678)", "sequence (O60678 whole entry)": "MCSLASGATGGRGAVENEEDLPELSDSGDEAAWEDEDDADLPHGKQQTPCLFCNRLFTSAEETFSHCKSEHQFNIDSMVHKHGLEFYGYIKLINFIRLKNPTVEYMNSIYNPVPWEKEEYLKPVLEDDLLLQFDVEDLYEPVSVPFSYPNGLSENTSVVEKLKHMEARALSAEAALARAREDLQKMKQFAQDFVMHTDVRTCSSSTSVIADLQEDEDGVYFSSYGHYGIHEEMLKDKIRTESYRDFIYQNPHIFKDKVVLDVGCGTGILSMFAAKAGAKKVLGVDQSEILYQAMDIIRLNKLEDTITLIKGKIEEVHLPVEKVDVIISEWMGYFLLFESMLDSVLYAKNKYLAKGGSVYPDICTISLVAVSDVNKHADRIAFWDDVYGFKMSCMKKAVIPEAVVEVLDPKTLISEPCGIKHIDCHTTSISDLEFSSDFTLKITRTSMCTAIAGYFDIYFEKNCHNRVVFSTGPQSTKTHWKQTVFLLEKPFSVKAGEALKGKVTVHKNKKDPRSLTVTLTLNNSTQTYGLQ", "assay": "Inhibition of PRMT3 (unknown origin)"}, "[9]": {"biological_target": "T2, Histone-arginine methyltransferase CARM1 (Homo sapiens)", "assay": "Inhibition of CARM1 in HEK293 cells assessed as reduction in BAF155 methylation at 1 uM incubated for 48 hrs by SDS-PAGE and immunoblotting"}, "[10]": {"biological_target": "Protein arginine N-methyltransferase 5 (Homo sapiens, UniProt O14744)", "sequence (O14744 whole entry)": "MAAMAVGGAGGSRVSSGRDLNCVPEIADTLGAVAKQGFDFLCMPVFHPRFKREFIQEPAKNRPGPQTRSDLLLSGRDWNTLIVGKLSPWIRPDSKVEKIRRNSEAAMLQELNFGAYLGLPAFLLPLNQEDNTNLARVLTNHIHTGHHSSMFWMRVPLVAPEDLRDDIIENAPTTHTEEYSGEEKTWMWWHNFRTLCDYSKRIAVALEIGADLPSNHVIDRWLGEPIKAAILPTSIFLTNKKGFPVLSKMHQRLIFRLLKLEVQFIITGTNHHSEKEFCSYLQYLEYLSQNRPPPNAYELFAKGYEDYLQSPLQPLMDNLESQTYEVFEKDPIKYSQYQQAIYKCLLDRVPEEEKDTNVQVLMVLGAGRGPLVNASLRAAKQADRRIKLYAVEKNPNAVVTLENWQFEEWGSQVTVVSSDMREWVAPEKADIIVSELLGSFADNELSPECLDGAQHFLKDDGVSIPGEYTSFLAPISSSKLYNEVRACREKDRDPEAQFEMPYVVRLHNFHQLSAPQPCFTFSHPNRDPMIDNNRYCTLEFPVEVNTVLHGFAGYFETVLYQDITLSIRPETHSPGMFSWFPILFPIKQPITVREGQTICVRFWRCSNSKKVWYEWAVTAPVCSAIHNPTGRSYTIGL", "assay": "Inhibition of PRMT5 (unknown origin)"}, "[11]": {"biological_target": "T2, Histone-arginine methyltransferase CARM1 (Homo sapiens)", "assay": "Inhibition of CARM1 in HEK293 cells assessed as reduction in BAF155 methylation at 10 uM incubated for 48 hrs by SDS-PAGE and immunoblotting"}, "[12]": {"biological_target": "Protein arginine N-methyltransferase 1 (Homo sapiens, UniProt Q99873)", "sequence (Q99873 whole entry)": "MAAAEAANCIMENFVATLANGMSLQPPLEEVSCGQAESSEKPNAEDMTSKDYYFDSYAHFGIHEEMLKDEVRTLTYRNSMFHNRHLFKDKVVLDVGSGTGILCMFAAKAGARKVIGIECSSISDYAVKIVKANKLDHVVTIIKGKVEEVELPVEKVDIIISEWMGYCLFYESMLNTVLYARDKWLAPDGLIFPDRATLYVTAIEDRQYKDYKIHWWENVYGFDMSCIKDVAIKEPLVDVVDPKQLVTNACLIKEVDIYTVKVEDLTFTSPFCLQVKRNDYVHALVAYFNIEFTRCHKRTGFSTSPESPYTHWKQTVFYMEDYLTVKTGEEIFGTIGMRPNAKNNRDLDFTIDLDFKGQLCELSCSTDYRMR", "assay": "Inhibition of PRMT1 (unknown origin)"}, "[13]": {"biological_target": "T2, Histone-arginine methyltransferase CARM1 (Homo sapiens)", "assay": "Non-competitive inhibition of full-length Halo-tagged human CARM1 (1 to 608 residues) expressed in 293-F cells using increasing [3H]-SAM and biotinylated histone peptides by scintillation proximity based radiometric assay", "type": "cell-based"}, "[14]": {"biological_target": "T2, Histone-arginine methyltransferase CARM1 (Homo sapiens)", "assay": "Inhibition of full-length Halo-tagged human CARM1 (1 to 608 residues) expressed in 293-F cells at 50 uM using [3H]-SAM and biotinylated histone peptides by scintillation proximity based radiometric assay", "type": "cell-based", "in_short": "(§1)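 Radiometric scintillation proximity assay. Tag-cleaved full-length human CARM1 (1–608) at 25 nM, with 0.7 μM C-terminally biotinylated H3 1–25 peptide and 1.9 μM [3H]-SAM in 20 mM bicine pH 8.5. Transfer of tritiated methyl to the peptide counted as cpm. Single compound concentration per line.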"}, "[15]": {"biological_target": "T2, Histone-arginine methyltransferase CARM1 (Homo sapiens)", "assay": "Inhibition of full-length Halo-tagged human CARM1 (1 to 608 residues) expressed in 293-F cells at 10 uM using [3H]-SAM and biotinylated histone peptides by scintillation proximity based radiometric assay", "type": "cell-based", "in_short": "as §1"}}, "note": "Calls of active or inactive are those of the source. The rule behind the calls is not given here.", "data": [{"smiles": "Cc1cc(C)n(-c2ccc(CNC(=O)C(C)N)cc2)n1", "note": "(stereo not drawn)", "values": [{"measurement": "IC50", "setting": "[1]", "result": "Not Active"}, {"measurement": "IC50", "setting": "[2]", "result": "Not Active"}]}, {"smiles": "NCC(=O)NCCc1ccccc1", "values": [{"measurement": "IC50", "setting": "[3]", "result": "Not Active"}, {"measurement": "IC50", "setting": "[1]; read-out: IC50", "result": 20.5, "unit": "µM"}, {"measurement": "Kd", "setting": "[4]", "result": "Not Active"}, {"measurement": "IC50", "setting": "[2]", "result": "Not Active"}]}, {"smiles": "Cc1cc(C)cc(Oc2ccc(CNC(=O)[C@H](C)N)cc2C)c1", "values": [{"measurement": "Ratio IC50", "setting": "[5]", "result": "> 100"}, {"measurement": "inhibition", "setting": "[6]", "result": "Active"}, {"measurement": "IC50", "setting": "[7]", "result": "> 100", "unit": "µM"}, {"measurement": "IC50", "setting": "[3]; read-out: IC50", "result": "> 50", "unit": "µM"}, {"measurement": "IC50", "setting": "[8]", "result": "> 100", "unit": "µM"}, {"measurement": "IC50", "setting": "[1]; read-out: IC50", "result": 0.05, "unit": "µM"}, {"measurement": "inhibition", "setting": "[9]", "result": "inactive"}, {"measurement": "IC50", "setting": "[10]", "result": "> 100", "unit": "µM"}, {"measurement": "inhibition", "setting": "[11]", "result": "inactive"}, {"measurement": "IC50", "setting": "[12]", "result": "> 100", "unit": "µM"}, {"measurement": "inhibition", "setting": "[13]", "result": "Active"}, {"measurement": "IC50", "setting": "[2]; read-out: IC50", "result": 5.2, "unit": "µM"}]}, {"smiles": "Cc1cc(OCCNCCN)ccc1C(C)C", "values": [{"measurement": "IC50", "setting": "[3]", "result": "Not Active"}, {"measurement": "IC50", "setting": "[1]; read-out: IC50", "result": 16.6, "unit": "µM"}, {"measurement": "Kd", "setting": "[4]", "result": "Not Active"}, {"measurement": "IC50", "setting": "[2]", "result": "Not Active"}]}, {"smiles": "CC(Cc1c[nH]c2ccccc12)NC(=O)CN", "note": "(stereo not drawn)", "values": [{"measurement": "inhibition", "setting": "[14]", "result": "Active"}, {"measurement": "IC50", "setting": "[3]", "result": "Not Active"}, {"measurement": "inhibition", "setting": "[15]", "result": "Active"}, {"measurement": "IC50", "setting": "[1]; read-out: IC50", "result": "> 65", "unit": "µM"}, {"measurement": "IC50", "setting": "[2]", "result": "Not Active"}]}, {"smiles": "C[C@@H](N)C(=O)NCc1cccnc1Oc1ccc(F)cc1F", "values": [{"measurement": "IC50", "setting": "[1]; read-out: IC50", "result": "> 40", "unit": "µM"}, {"measurement": "IC50", "setting": "[2]", "result": "Not Active"}]}, {"smiles": "CC(C)(N)C(=O)NCc1cccnc1Oc1ccc(F)cc1F", "values": [{"measurement": "IC50", "setting": "[1]", "result": "Not Active"}, {"measurement": "IC50", "setting": "[2]", "result": "Not Active"}]}, {"smiles": "CNCCN1CCC(OCc2ccccc2)CC1", "values": [{"measurement": "inhibition", "setting": "[11]", "result": "Active"}]}, {"smiles": "NCC(=O)NCc1cccnc1Oc1ccc(F)cc1F", "values": [{"measurement": "IC50", "setting": "[2]", "result": "Not Active"}]}, {"smiles": "NCCN1CCC(c2nnc(Cn3ccnc3)n2C2CC2)CC1", "values": [{"measurement": "inhibition", "setting": "[14]", "result": "Active"}, {"measurement": "IC50", "setting": "[3]", "result": "Not Active"}, {"measurement": "inhibition", "setting": "[15]", "result": "Active"}, {"measurement": "IC50", "setting": "[1]; read-out: IC50", "result": "> 50", "unit": "µM"}, {"measurement": "IC50", "setting": "[2]", "result": "Not Active"}]}]}
